Source: article PMC6704442 (ACS Omega, 2019)
Values joined by “and” are separate entries in the source; they are usually repeats but may differ in a detail not shown here. Equal entries are not always repeated.

Key:
[1] = 40 mg kg^–1; cited from earlier work
H1 histone = H1 histone binding by steady-state fluorescence quenching; conditions: 300 K, ±2σ
[2] = literature value for comparison; cited from earlier work
[3] = biological target: human serum albumin (HSA) (Homo sapiens, UniProt P02768); assay: HSA binding by steady-state fluorescence quenching; conditions: 300 K, ±2σ
Chain of human serum albumin (HSA) (P02768 25-609): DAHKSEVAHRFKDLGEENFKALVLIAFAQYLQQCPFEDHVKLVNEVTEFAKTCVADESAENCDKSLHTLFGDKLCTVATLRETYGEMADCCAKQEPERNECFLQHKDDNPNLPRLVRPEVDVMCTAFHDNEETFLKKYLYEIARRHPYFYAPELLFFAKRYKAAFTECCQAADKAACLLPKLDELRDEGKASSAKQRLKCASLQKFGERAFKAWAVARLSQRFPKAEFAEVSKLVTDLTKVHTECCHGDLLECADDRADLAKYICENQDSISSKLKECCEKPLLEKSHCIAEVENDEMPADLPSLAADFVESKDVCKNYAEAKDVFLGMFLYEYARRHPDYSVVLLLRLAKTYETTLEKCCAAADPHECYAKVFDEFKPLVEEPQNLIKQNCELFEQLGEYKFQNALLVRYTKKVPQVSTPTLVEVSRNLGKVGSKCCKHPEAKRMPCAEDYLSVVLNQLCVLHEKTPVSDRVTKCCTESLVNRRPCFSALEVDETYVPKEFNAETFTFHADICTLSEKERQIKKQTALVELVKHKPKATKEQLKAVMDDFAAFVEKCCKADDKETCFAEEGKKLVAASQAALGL
In short: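 Human serum albumin (5 μM, 3 mL, freshly prepared in buffer) was titrated with successive additions of test compound stock at 300 K. Excitation was 283 nm and emission was read at 372 nm, with slits of 1 and 5 nm. Fluorescence was inner-filter corrected. KSV came from the Stern–Volmer equation; Ka and n came from log[(F0−F)/F] versus log[Q]. Performed in triplicate.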

SMILES	tmax [1] [h]	KSV × 10^–3 (Stern-Volmer constant), H1 (H1 histone)	n (number of binding sites), H1 (H1 histone)	AUCtotal [2] [μg h L^–1]	CLapp [2] [L h^–1]	Vd [2] [L]	t1/2e [2] [h]	KSV × 10^–3 (Stern-Volmer constant), HSA [3]	n (number of binding sites), HSA [3]
[Cl][Ru]([Cl])([Cl])[Cl].[Na+].c1ccc2[nH]ncc2c1.c1ccc2[nH]ncc2c1 [KP-1339/IT139, sodium trans-[tetrachloridobis(1H-indazole)ruthenate(III)]]	2.5	–	–	–	–	–	–	–	–
Cc1ccc(C(C)C)cc1.[Cl][Ru]([Cl])[PH]12CN3CN(CN(C3)C1)C2 [RAPTA-C]	–	1.85 ± 0.21 × 10^–3	1.06 ± 0.03	891	0.009	0.153	11.47	7.06 ± 1.37 × 10^–3	0.87 ± 0.04
N.N.[Cl][Pt][Cl] [cisplatin]	–	2.28 ± 0.59 × 10^–3	0.48 and 0.48 ± 0.14	–	–	–	–	0.58 ± 0.14 × 10^–3	1.18 ± 0.21
